Laboratory results as given in ChEMBL document CHEMBL1129637, “Conformationally defined 6-s-trans-retinoic acid analogs. 3. Structure-activity relationships for nuclear receptor binding, transcriptional activity, and cancer chemopreventive activity” (J Med Chem, 1996).
pIC50, pKd: −log10 of the molar value. Where “and” joins values, the source holds several entries; their conditions need not be identical. Equal entries are not always repeated.

How the values were obtained:
[1] = target: Cellular retinoic acid-binding protein 1 (Gallus gallus) (UniProt P40220); test: Inhibition of chick skin Cytoplasmic retinoic acid binding protein at 100-fold excess ligand
Sequence of Cellular retinoic acid-binding protein 1 (Gallus gallus) (P40220 whole entry): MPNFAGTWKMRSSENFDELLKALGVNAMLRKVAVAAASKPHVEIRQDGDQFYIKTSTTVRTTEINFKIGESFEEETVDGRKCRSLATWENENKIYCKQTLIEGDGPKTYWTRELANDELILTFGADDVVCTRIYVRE

Mus musculus [2] = species: Mus musculus; test: Antitumor activity in Mouse Skin Papilloma model; type: functional
Outline: (§1)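 Carcinogen-induced papillomas on mouse dorsal skin, with test retinoid applied 1 h before TPA. Percent papilloma reduction = (1 − mean tumors in retinoid-treated animals / mean tumors in controls) × 100. ED50 came from probit analysis of a dose-response curve. Estimated standard error is 20% of the mean.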

Mus musculus [3] = species: Mus musculus; test: Percentage papilloma reduction (81) at 45.9 nmol dose 1 hr prior to TPA; type: functional; outline: as §1
[4] = target: T1, Retinoic acid receptor alpha (Mus musculus) (UniProt P11416); test: Percent inhibition of [3H]ATRA binding to mouse Retinoic acid receptor RAR alpha; design: concentration or dose not given beside the values; conditions: concentration not given here
T1 sequence (whole entry): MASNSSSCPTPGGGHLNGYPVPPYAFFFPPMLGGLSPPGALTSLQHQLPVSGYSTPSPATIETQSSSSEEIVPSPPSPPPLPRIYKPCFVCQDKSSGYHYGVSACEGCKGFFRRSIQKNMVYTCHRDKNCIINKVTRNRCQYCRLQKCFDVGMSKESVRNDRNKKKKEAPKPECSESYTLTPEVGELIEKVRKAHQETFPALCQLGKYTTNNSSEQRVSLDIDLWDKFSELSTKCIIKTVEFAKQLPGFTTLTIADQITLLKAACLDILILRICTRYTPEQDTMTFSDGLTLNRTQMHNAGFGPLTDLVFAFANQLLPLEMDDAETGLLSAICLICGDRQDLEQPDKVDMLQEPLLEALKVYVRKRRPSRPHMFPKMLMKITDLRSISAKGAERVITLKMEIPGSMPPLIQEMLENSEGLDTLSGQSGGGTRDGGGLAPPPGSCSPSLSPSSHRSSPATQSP
Outline: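 RARα was exposed to 1000 nM test retinoid plus 5 nM [3H]-(all-E)-RA. Displacement was compared with a positive control of 1000 nM unlabeled (all-E)-RA and with a no-retinoid control.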

[5] = target: Cellular retinoic acid-binding protein 1 (Mus musculus, UniProt P62965); test: Inhibition of [3H]ATRA binding to murine Cytoplasmic retinoic acid binding protein (CRABP) type 1
Sequence of Cellular retinoic acid-binding protein 1 (Mus musculus, UniProt P62965) (P62965 whole entry, the tested form may be a part): as the sequence (P40220 whole entry) above, with I68V, S71G, A86P, Y95H, K97T, I101L counted along it

[6] = target: T2, Retinoic acid receptor RXR-alpha (Homo sapiens, UniProt P19793); test: Inhibition of binding to human Retinoic acid receptor RXR DEF domain
T2 sequence (P19793 whole entry): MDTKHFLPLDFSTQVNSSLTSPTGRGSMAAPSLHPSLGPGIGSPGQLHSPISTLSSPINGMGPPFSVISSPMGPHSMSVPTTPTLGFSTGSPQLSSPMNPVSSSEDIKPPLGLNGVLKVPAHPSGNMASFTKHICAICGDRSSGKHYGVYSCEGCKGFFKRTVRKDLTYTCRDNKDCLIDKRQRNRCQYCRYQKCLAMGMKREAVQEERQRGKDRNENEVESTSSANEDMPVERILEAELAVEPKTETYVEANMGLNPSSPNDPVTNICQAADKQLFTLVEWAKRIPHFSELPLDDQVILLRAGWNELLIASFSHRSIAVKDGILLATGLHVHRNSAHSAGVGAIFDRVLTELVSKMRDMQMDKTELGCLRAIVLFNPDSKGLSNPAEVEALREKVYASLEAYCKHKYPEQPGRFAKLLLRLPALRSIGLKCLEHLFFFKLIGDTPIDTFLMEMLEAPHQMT

[7] = target: T3, Retinoic acid receptor alpha (Mus musculus, UniProt P11416); test: Inhibition of [3H]ATRA binding to mouse Retinoic acid receptor RAR alpha
T3 sequence (P11416 whole entry): T1 sequence (whole entry)
Outline: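 Radioligand competition assay for RARα, measuring inhibition of [3H]-(all-E)-RA binding by unlabeled retinoid over a dose series to derive IC50.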

[8] = target: T4, Retinoic acid receptor RXR-alpha (Mus musculus, UniProt P28700); test: Inhibition of [3H]-(9Z)-RA binding to mouse Retinoic acid receptor RXR alpha
T4 sequence (P28700 whole entry): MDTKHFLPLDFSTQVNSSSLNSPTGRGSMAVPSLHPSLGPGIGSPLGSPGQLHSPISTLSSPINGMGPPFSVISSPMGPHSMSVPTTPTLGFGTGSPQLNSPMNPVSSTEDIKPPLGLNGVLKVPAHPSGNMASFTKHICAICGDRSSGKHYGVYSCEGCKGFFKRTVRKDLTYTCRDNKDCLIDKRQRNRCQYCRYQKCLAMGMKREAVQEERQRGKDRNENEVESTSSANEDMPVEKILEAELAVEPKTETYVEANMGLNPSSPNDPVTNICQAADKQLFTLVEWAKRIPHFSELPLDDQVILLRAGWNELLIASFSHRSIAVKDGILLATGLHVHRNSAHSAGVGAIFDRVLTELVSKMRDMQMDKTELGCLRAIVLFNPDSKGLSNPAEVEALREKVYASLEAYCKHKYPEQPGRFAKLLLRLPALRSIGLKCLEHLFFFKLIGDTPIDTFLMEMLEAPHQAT

Mus musculus [9] = species: Mus musculus; test: Antitumor activity in Mouse Skin Papilloma model * Value determined by Dawson et al; type: functional
[10] = target: Cellular retinoic acid-binding protein 1 (Gallus gallus, UniProt P40220); test: Inhibition of [3H]ATRA binding to chick skin Cytoplasmic retinoic acid binding protein
Sequence of Cellular retinoic acid-binding protein 1 (Gallus gallus, UniProt P40220) (P40220 whole entry): as the sequence (P40220 whole entry) above

[11] = target: T5, Cellular retinoic acid-binding protein 2 (Mus musculus, UniProt P22935); test: Inhibition of [3H]ATRA binding to murine Cytoplasmic retinoic acid binding protein (CRABP) type 2
T5 sequence (P22935 whole entry): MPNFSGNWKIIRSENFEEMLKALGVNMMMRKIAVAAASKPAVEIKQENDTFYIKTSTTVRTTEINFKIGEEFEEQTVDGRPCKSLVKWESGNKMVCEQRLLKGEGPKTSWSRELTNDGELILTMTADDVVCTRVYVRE

[12] = Inhibition of [3H]ATRA binding to Cytoplasmic retinoic acid binding protein (CRABP) type 1

Row | Compound | inhibition [1] | inhibition [4] | pKd [5] | pKd [6] | pIC50 [7] | pIC50 [8] | pIC50 [10] | pKd [11] | pIC50 [12] | ED50 (Mus musculus [2]) | Reduction (Mus musculus [3]) | ED50 (Mus musculus [9])
1 | CC1=C(/C=C/C(C)=C\C=C\C(C)=C\C(=O)O)C(C)(C)CCC1 [ALITRETINOIN] | 25% | 95% | – | – | – | – | – | – | – | 2.1 nM | 95% | –
2 | CC(=CC(=O)O)/C=C/C=C(C)/C=C/C1=C(C)CCCC1(C)C [ISOTRETINOIN] | – | – | – | – | – | – | – | – | – | – | – | 64 nmol
3 | CCC1=C(C(C)C)/C(=C/C(C)=C/C=C/C(C)=CC(=O)O)CCC1 | – | – | – | – | – | – | – | – | – | 4.7 nmol | 81% | –
4 | CC1=C(/C=C/C(C)=C/C=C/C(C)=C/C(=O)O)C(C)(C)CCC1 [TRETINOIN] | 100% | 100% | – | – | – | – | – | – | – | 3 nM | 95% | –
5 | CC(=C\C=C\C(C)=C\C(=O)O)/C=C1/C=CCCC1 | 50% | 55% | 8.52 | < 6.70 | 6.22 | < 5.70 | < 5.00 | 7.89 | – | > 1000 nM | 22% | –
6 | C\C(C=C1C=CCCC1)=C/C=C/C(C)=C/C(=O)O | 45% | 45% | – | < 6.70 | < 5.70 | < 5.70 | – | 8.52 and 8.00 | < 5.00 | – | – | –

The next lines start with results.

Row | inhibition [1] | inhibition [4] | pKd [5] | pKd [6] | pIC50 [7] | pIC50 [8] | pIC50 [10] | pKd [11] | pIC50 [12] | Compound | ED50 (Mus musculus [2]) | Reduction (Mus musculus [3]) | ED50 (Mus musculus [9])
7 | 43% | 37% | < 6.70 | 7.48 | < 6.00 | 6.21 | – | – | – | CC1=C(C(C)C)/C(=C/C(C)=C\C=C\C(C)=C\C(=O)O)CCC1 | > 100 nM | 30% | –
8 | 15% | 42% | < 6.70 | 7.80 | – | 6.00 | < 5.00 | < 6.70 | – | CCC1=C(C(C)C)/C(=C/C(C)=C\C=C\C(C)=C\C(=O)O)CCC1 | > 100 nM | 43% | –
9 | 10% | 10% | < 6.70 | 6.92 | < 5.70 | < 5.70 | < 5.00 | < 6.70 | – | CC1=C(C)/C(=C/C(C)=C\C=C\C(C)=C\C(=O)O)CCC1 | – | 50% | –
10 | 100% | 98% | – | – | – | < 5.70 | – | – | – | CCC1=C(C(C)C)/C(=C/C(C)=C/C=C/C(C)=C/C(=O)O)CCC1 | 2.5 nM | 99% | –
11 | 100% | 100% | 9.00 | < 6.70 | 8.10 | < 5.70 | – | – | – | CC1=C(C(C)C)/C(=C/C(C)=C/C=C/C(C)=C/C(=O)O)CCC1 | 5 nM | 95% | –
12 | 90% | 90% | 8.92 | < 6.70 | 7.26 | < 5.70 | 5.89 | 7.89 | – | CC1=C(C)/C(=C/C(C)=C/C=C/C(C)=C/C(=O)O)CCC1 | 490 nM | 32% | –
